Active and inactive are the calls of the source. The calls are words filed in the database; no cut-off is given here.
Legend:
[1] = Cytotoxicity against human primary CLL cells assessed as cell death after 48 hrs by annexin V/propidium iodide-staining based flow cytometry; format: functional; details: read-out: LC50 (the source's name)
Summary of the method: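 Primary patient CLL cells were isolated by Histopaque density gradient, phenotyped by flow cytometry and used within 24 h. Culture was RPMI with 10% FBS, 1% glutamate and 1% pen/strep, plus IL-4 5 ng/ml added with compound, at 37 °C, 5% CO2. Cells at 1,000,000 cells/ml were treated from 1 nM upward for 48 h, in triplicate. Annexin V-FITC/PI was read by flow cytometry, and LC50 came from sigmoidal dose-response fits.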

JJN-3 = experiment: Cytotoxicity against human JJN-3 cells assessed as cell death after 48 hrs by annexin V/propidium iodide-staining based flow cytometry; format: functional; details: JJN-3, 48 h, read-out: LC50 (the source's name)
Summary of the method: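 JJN-3 cells were grown in DMEM with 20% FBS, 1% pen/strep and 1% pyruvate at 37 °C, 5% CO2. They were seeded at 1,000,000 cells/ml and exposed to compound from 1 nM upward for 48 h, in triplicate. Cell death was measured by Annexin V-FITC/propidium iodide flow cytometry, and LC50 was derived from sigmoidal dose-response curves.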

[2] = Cytotoxicity against human B cells assessed as cell death after 48 hrs by annexin V/propidium iodide-staining based flow cytometry; details: read-out: LC50
Summary of the method: (§1)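 Normal peripheral blood B or T cells from three donors were isolated by Histopaque density gradient and phenotyped for CD19/CD3/CD38/CD49d. They were used within 24 h in RPMI with 10% FBS, 1% glutamate and 1% pen/strep at 37 °C, 5% CO2. Cells at 1,000,000 cells/ml were exposed from 1 nM upward for 48 h, in triplicate. FITC-Annexin V/PI staining was read by flow cytometry, and LC50 was taken from the dose-response curves.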

[3] = Cytotoxicity against human T cells assessed as cell death after 48 hrs by annexin V/propidium iodide-staining based flow cytometry; details: read-out: LC50; summary of the method: as §1
[4] = Therapeutic index, ratio of LC50 for human B cells to LC50 for human primary CLL cells; format: toxicity; details: B cells versus primary CLL cells, read-out: TI
[5] = Therapeutic index, ratio of LC50 for human T cells to LC50 for human primary CLL cells; format: toxicity; details: T cells versus primary CLL cells, read-out: TI
[6] = biological target: Transcription factor p65 (Homo sapiens) (UniProt Q04206); experiment: Inhibition of NF-kappaB in human JJN-3 cells assessed as reduction in p65 DNA binding activity up to 30 nM after 4 hrs by ELISA; format: cell-based
Sequence of Transcription factor p65 (Homo sapiens) (Q04206 whole entry): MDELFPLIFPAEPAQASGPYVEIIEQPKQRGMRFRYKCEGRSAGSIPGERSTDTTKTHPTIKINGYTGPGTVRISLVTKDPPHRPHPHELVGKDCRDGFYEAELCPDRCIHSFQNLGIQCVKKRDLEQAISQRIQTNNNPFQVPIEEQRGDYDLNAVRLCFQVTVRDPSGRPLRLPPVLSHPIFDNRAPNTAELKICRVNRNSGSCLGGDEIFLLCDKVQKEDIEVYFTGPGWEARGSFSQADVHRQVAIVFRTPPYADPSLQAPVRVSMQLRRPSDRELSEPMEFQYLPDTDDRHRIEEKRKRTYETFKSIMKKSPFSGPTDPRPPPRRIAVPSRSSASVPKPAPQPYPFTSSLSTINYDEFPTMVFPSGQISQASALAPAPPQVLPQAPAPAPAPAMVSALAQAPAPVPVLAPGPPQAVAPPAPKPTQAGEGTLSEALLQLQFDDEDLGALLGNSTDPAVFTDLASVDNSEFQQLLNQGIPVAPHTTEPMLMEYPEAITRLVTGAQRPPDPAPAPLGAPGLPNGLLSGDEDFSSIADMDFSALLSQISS

[7] = biological target: T1, Nuclear factor NF-kappa-B p105 subunit (Homo sapiens) (UniProt P19838); experiment: Inhibition of NF-kappaB in human JJN-3 cells assessed as reduction in p50 DNA binding activity up to 30 nM after 4 hrs by ELISA; format: cell-based
T1 sequence (whole entry): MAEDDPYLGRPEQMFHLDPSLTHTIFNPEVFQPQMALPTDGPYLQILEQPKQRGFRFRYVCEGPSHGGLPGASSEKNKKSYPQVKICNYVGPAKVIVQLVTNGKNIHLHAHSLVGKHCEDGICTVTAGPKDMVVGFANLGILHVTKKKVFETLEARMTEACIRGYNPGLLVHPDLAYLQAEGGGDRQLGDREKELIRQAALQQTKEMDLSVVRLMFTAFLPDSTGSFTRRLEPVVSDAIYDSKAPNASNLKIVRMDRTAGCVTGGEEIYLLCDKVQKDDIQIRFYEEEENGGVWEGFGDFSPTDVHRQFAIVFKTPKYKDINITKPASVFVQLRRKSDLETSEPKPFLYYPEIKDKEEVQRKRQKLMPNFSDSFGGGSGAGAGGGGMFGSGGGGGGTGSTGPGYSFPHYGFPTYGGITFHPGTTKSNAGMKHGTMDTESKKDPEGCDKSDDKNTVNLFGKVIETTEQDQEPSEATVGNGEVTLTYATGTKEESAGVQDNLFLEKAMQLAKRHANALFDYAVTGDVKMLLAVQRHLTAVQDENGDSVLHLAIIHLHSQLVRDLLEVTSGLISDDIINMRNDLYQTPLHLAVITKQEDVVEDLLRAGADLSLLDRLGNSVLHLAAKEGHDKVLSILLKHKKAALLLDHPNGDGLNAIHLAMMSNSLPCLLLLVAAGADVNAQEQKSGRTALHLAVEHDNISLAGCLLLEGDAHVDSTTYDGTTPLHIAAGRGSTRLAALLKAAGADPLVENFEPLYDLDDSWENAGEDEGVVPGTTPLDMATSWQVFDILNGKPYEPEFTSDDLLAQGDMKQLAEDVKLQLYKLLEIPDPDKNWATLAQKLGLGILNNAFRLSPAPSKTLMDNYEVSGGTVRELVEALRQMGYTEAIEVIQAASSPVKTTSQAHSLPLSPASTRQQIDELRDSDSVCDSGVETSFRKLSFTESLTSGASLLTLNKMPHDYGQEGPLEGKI

[8] = biological target: T2, Transcription factor RelB (Homo sapiens) (UniProt Q01201); experiment: Inhibition of NF-kappaB in human JJN-3 cells assessed as reduction in RelB DNA binding activity up to 30 nM after 4 hrs by ELISA; format: cell-based
T2 sequence (whole entry): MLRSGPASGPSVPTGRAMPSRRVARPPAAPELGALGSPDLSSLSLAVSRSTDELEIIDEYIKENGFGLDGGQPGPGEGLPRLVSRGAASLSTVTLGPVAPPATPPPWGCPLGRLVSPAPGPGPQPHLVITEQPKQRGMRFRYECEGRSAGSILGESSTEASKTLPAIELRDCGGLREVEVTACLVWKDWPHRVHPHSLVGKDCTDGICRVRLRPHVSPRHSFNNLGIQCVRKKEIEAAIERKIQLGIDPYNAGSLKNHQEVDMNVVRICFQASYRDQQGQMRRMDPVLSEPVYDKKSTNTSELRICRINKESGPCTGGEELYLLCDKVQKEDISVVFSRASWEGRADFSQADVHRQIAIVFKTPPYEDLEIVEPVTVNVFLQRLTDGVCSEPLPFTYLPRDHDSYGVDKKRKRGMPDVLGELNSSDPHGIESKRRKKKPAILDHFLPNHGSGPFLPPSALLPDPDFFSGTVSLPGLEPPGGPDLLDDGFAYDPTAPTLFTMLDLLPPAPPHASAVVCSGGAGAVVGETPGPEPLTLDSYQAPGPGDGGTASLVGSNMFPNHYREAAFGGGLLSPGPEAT

[9] = biological target: T3, Nuclear factor NF-kappa-B p100 subunit (Homo sapiens) (UniProt Q00653); experiment: Inhibition of NF-kappaB in human JJN-3 cells assessed as reduction in p52 DNA binding activity up to 30 nM after 4 hrs by ELISA; format: cell-based
T3 sequence (whole entry): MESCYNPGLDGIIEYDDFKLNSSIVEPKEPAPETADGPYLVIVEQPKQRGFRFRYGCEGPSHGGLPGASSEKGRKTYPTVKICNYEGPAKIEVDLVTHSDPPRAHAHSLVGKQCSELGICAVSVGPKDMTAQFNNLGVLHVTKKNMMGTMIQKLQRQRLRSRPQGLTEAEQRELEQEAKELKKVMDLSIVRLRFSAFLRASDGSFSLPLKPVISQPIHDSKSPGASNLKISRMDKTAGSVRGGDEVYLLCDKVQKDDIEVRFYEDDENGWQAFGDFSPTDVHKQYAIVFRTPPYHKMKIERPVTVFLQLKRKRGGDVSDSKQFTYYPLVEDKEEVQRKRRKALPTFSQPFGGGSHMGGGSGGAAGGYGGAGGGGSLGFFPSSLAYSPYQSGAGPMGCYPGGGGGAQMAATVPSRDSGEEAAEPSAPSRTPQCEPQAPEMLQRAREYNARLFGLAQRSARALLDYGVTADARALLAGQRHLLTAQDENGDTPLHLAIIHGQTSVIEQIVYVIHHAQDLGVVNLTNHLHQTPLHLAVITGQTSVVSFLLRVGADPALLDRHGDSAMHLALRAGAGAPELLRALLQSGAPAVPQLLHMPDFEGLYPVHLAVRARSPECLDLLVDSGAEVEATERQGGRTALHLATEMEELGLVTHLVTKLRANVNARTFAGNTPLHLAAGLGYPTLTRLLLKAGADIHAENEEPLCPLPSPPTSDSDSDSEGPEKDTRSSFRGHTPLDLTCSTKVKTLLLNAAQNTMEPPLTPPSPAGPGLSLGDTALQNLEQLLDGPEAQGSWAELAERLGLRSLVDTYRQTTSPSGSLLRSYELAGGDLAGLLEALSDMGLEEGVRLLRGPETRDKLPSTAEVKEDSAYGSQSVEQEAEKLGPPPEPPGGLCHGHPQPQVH

| SMILES | CC50 [1] | CC50 (JJN-3) | CC50 at 48 h [2] | CC50 at 48 h [3] | selectivity ratio [4] | selectivity ratio [5] | inhibition [6] | inhibition [7] | inhibition [8] | inhibition [9] |
| --- | --- | --- | --- | --- | --- | --- | --- | --- | --- | --- |
| COc1cc2c(cc1OCCCC(=O)Nc1ccc3occc3c1)N=C[C@@H]1CCCN1C2=O | 9.4 nM | 44 nM | 1400 nM | 3900 nM | 149 | 415 | Active | Active | inactive | – |
| COc1cc2c(cc1OCCCC(=O)Nc1cccc(C)c1)N=C[C@@H]1CCCN1C2=O | 13.6 nM | 20.2 nM | – | – | – | – | – | – | – | – |
| CCOc1ccc(NC(=O)CCCOc2cc3c(cc2OC)C(=O)N2CCC[C@H]2C=N3)cc1 | 5.8 nM | 15.6 nM | 750 nM | 3000 nM | 129 | 517 | inactive | Active | inactive | inactive |
| COc1cc2c(cc1OCCCC(=O)Nc1ccc(C)cc1)N=C[C@@H]1CCCN1C2=O | 12.3 nM | 17.5 nM | – | – | – | – | – | – | – | – |
| CNC(=O)CCCOc1cc2c(cc1OC)C(=O)N1CCC[C@H]1C=N2 | 16100 nM | 18500 nM | – | – | – | – | – | – | – | – |
| COc1cc2c(cc1OCCCC(=O)Nc1ccc3c(c1)CCC3)N=C[C@@H]1CCCN1C2=O | 7.7 nM | 30 nM | – | – | – | – | – | – | – | – |
| COc1cc2c(cc1OCCCC(=O)Nc1cccnc1)N=C[C@@H]1CCCN1C2=O | 4200 nM | 1600 nM | – | – | – | – | – | – | – | – |
| COC(=O)c1cc(NC(=O)c2cc3cc(NC(=O)CCCOc4cc5c(cc4OC)C(=O)N4CCC[C@H]4C=N5)ccc3o2)cn1C | 7.5 nM | 30 nM | 930 nM | 1700 nM | 124 | 227 | – | inactive | Active | inactive |
| CCCNC(=O)CCCOc1cc2c(cc1OC)C(=O)N1CCC[C@H]1C=N2 | 25100 nM | 12700 nM | – | – | – | – | – | – | – | – |
| COc1cc2c(cc1OCCCC(=O)Nc1ccc(O)cc1)N=C[C@@H]1CCCN1C2=O | 5500 nM | 2200 nM | – | – | – | – | inactive | Active | inactive | – |
| COc1cc2c(cc1OCCCC(=O)Nc1ccc(C)c(C)c1)N=C[C@@H]1CCCN1C2=O | 8.6 nM | 23.7 nM | – | – | – | – | – | – | – | – |
| COc1ccc(NC(=O)CCCOc2cc3c(cc2OC)C(=O)N2CCC[C@H]2C=N3)cc1 | 8.9 nM | 15.3 nM | 640 nM | 690 nM | 71.9 | 77.5 | inactive | Active | inactive | – |
| CCCOc1ccc(NC(=O)CCCOc2cc3c(cc2OC)C(=O)N2CCC[C@H]2C=N3)cc1 | 8.5 nM | 8.7 nM | 390 nM | 1100 nM | 45.9 | 129 | – | – | – | – |
| COc1cc2c(cc1OCCCC(=O)Nc1ccc3c(c1)CCO3)N=C[C@@H]1CCCN1C2=O | 5.1 nM | 14.7 nM | – | – | – | – | – | – | – | – |
| COc1cc2c(cc1OCCCC(=O)Nc1ccncc1)N=C[C@@H]1CCCN1C2=O | 4900 nM | 6700 nM | – | – | – | – | – | – | – | – |
| COc1cc2c(cc1OCCCC(=O)NC1CCCCC1)N=C[C@@H]1CCCN1C2=O | 7100 nM | 1400 nM | 1700 nM | 12400 nM | 0.24 | 1.74 | – | – | – | – |
| COc1cc2c(cc1OCCCC(=O)Nc1ccccc1)N=C[C@@H]1CCCN1C2=O | 11.6 nM | 26.4 nM | – | – | – | – | inactive | Active | inactive | – |
| COC(=O)c1cc2cc(NC(=O)CCCOc3cc4c(cc3OC)C(=O)N3CCC[C@H]3C=N4)ccc2o1 | 8.9 nM | 49 nM | 410 nM | 2100 nM | 46.1 | 236 | – | – | – | – |
| CCNC(=O)CCCOc1cc2c(cc1OC)C(=O)N1CCC[C@H]1C=N2 | 11700 nM | 28700 nM | – | – | – | – | – | – | – | – |
| CCCCNC(=O)CCCOc1cc2c(cc1OC)C(=O)N1CCC[C@H]1C=N2 | 22400 nM | 51600 nM | – | – | – | – | – | – | – | – |
| COC(=O)c1cc(NC(=O)c2cc(NC(=O)CCCOc3cc4c(cc3OC)C(=O)N3CCC[C@H]3C=N4)cn2C)cn1C | 39 nM | 21 nM | – | – | – | – | – | – | – | – |

Source: ChEMBL document CHEMBL4411330, “Effects of Systematic Shortening of Noncovalent C8 Side Chain on the Cytotoxicity and NF-κB Inhibitory Capacity of Pyrrolobenzodiazepines (PBDs)” (J Med Chem, 2019)
